Assay outcomes: PubChem, several laboratories
ADAM17 inh: inhibitors of human ADAM17 | 370,000 compounds, 0.83% hits | AID 720648 | inhibition, % at 6.95 µM | recombinant ADAM17, EDANS/DABCYL FRET peptide cleavage;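 active means inhibition above the mean of compounds lying between control limits plus 3 SD, set per campaign, cut at about 8.5% in these data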
CendR NRP1 mod: NRP-1/CendR interaction modulation | O14786 | FAM-RPARPAR peptide binding to NRP-1, fluorescence polarization | inhibition, % at 25 µM | 360,000 compounds, 0.85% hits | AID 602438;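 active means inhibition or corrected inhibition above about 18%, plus a signal ratio from 0.5 to 1.5, limit read from the data, passing the limit was not always enough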
FAS TE block: inhibitors of human fatty acid synthase thioesterase domain; inhibition, % at 15 µM; recombinant FAS-TE, OMFH fluorogenic substrate, fluorescence endpoint; 360,000 compounds, 0.67% hits; P49327;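 active means compounds whose normalised, plate-corrected inhibition of enzyme fluorescence in the single-dose primary screen is 50% or more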
CaV13 FRET inh: Disruptors of the CACNA1D IQ motif to Ca2+-dependent inactivation inhibitor domain association, primary screening, Förster resonance energy transfer in intact living … | HEK cells, CFP/YFP FRET ICDI-IQ, plate reader, 10 min; percent FRET-ratio fall versus neutral wells | AID 743397 | inhibition, % at 12.3 µM | 340,000 compounds, 0.098% hits;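 active means mean replicate inhibition of at least 30% and at least 1% of replicates passing that level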
Arr AP2 block: human beta-arrestin and AP2 interaction inhibition; FITC-arrestin peptide / GST-AP2 beads, flow cytometry; AP2 beta2 appendage carries R879A mutation; inhibition, % at 10 µM; 340,000 compounds, 0.31% hits; AID 504490;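 active means inhibition above a set limit, near 3 SD of compounds lacking own fluorescence, cut at about 54% in these data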
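System: GST-AP2 R879A glutathione beads | Also added: FITC-arrestin peptide, 50 nM | Times: 12 min plus 1 h, RT | Signal: Bead flow cytometry, FITC channel | Buffer or medium: PBS with 0.05% Tween 20 and 0.1% BSA | Read-out basis: Percent drop in bead-associated FITC signal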
ADAM10 inh: ADAM10 inhibition, QFRET primary screen; O14672; recombinant ADAM10, EDANS/DABCYL FRET peptide cleavage, 3 h; inhibition, % at 7 µM; 370,000 compounds, 0.62% hits; AID 720582;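 active means inhibition above a per-campaign cutoff equal to the mean of compounds falling between control-based bounds plus 3 SD, cut at about 20% in these data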
Arr-AP2 CP1: human beta-arrestin and AP2 interaction inhibition, cherry pick; shares compounds with Arr AP2 block; GST-AP2 beads, FITC arrestin peptide binding, flow cytometry; GST-fused beta2-adaptin appendage, R879A mutant; inhibition, % at 10 µM; 1,300 compounds, 2% hits; AID 504908;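 active means inhibition above a set limit, roughly 3 SD of non-fluorescent compound noise, cut at about 38% in these data; inactive means inhibition at or below that limit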;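 further: loss of bead fluorescence from 50 nM FITC arrestin peptide bound to appendage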
GST-FITC bead: counter-screen for beta-arrestin AP2 inhibitors: GST-GSH bead binding; shares compounds with Arr AP2 block; GST-fluorescein binding to GSH beads, fluorescence; inhibition, % at 10 µM; 1,300 compounds, 2% hits; AID 588338;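 active means inhibition above 50%, about 3 SD of the inhibition seen with non-fluorescent compounds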;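 further: fluorescein maleimide labelled GST captured on 4 micron glutathione beads; higher means more loss of bead fluorescence from quenching or blocked binding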
Numbers stand for hits; 0 = inactive; - = no result shown. An excerpt weighted towards active compounds, which were near 2.9% of everything screened.

SMILES	ADAM17 inh	CendR NRP1 mod	FAS TE block	CaV13 FRET inh	Arr AP2 block	ADAM10 inh	Arr-AP2 CP1	GST-FITC bead
Oc1c(CNc2ccccc2)cc(COCc2ccccc2)c2cccnc12	0	0	0	0	55	0	0	0
O=S(=O)(c1ccccc1Br)N(Cc1cn(Cc2ccccc2)nn1)C1CC1	0	-	-	-	-	0	-	-
Cc1ccc(C(=O)N2CC(=O)Nc3ccc(F)cc3C2c2ccccc2)cc1[N+](=O)[O-] (stereo not given)	0	0	0	0	-	0	-	-
Cc1cc2nc(-c3ccccc3Br)n(/C=C(\c3ccccc3)n3c(=O)[nH]c4ccccc43)c2cc1C	0	0	0	0	-	0	-	-
C(=C\c1ccccc1)/CN1CCN(C(c2cccc3ccccc23)c2nnnn2C2CCCC2)CC1 (stereo not given)	0	0	0	0	-	0	-	-
COC(=O)C1=CN(c2ccc3c(c2)OCO3)C(N)=C(C#N)C1c1ccccc1 (stereo not given)	0	0	-	0	-	0	-	-
COC(=O)c1ccc(C)c(NC(=O)CCSc2ccc(Cl)cc2)c1	0	0	0	-	0	0	-	-
Cc1ccc(N/C=C2/Sc3ccccc3NC2=O)cc1	0	0	0	0	83	0	0	0
COCCN1C(=O)/C(=C/c2ccc(N3CCCC3)cc2C)SC1=S	0	0	0	0	103	0	0	0
CCCCNc1nc2c(c(=O)[nH]c(=O)n2C)n1CCCc1ccccc1	0	0	0	0	-	0	-	-
COCCCN1C(=O)[C@H](CC(=O)NCCC(C)C)[C@]2(C(=O)OC)CCCCC=C12	0	-	-	-	-	0	-	-
CCOc1ncccc1C(=O)Nc1cc(S(=O)(=O)N2CCCCC2)ccc1OC	0	0	0	0	0	0	0	0
Cc1ccccc1NC(=O)OC1CCC12CCCCC2 (stereo not given)	0	-	-	-	-	0	-	-
Cn1ncc(Cl)c1C(=O)N1CCN(C23CC4CC(CC(C4)C2)C3)CC1	0	0	0	-	0	0	-	-
CCNC(=O)C(=O)NCc1ccncc1	0	0	0	0	62	0	0	0
O=C(c1ccccc1F)N(NC(=O)C(O)(c1ccccc1)c1ccccc1)c1ccccc1	0	0	0	0	87.0	0	0	0
CC(=O)/C(=N\Nc1ccccc1)Sc1nnc(-c2ccccc2)n1-c1ccccc1	0	0	0	0	91	0	0	0
CCCCn1c(N)c(N(CC(C)C)C(=O)Cc2ccc(S(=O)(=O)N3CCOCC3)s2)c(=O)[nH]c1=O	0	0	0	0	0	0	-	-
O=C(CSc1ccccn1)Nc1ccc(Cl)c([N+](=O)[O-])c1	0	0	0	-	0	0	-	-
C[C@]12c3[nH]c4ccc(Cl)cc4c3CCN1C(=O)[C@@H](CC(=O)NCCN1CCOCC1)C[C@@H]2C(=O)N1CCOCC1	0	0	0	0	0	0	-	-
COCCN1C(=O)C2=C(C1=O)C1N(C)c3ccccc3[C@@]13C[C@@H](CO)N(C(=O)CCC(=O)OC)C3=N2 (stereo not given in full)	0	-	-	-	-	0	-	-
Cc1ccc(NC(=O)CCS(=O)(=O)c2ccccc2)cc1S(=O)(=O)N1CCCCCC1	0	0	0	0	58	0	0	0
O=C1CN(C(=O)/C=C/c2ccccc2)CCN1	0	0	0	0	57	0	0	0
CCOC(=O)C1=C(COC(=O)CCCOc2ccccc2)NC(=O)NC1C (stereo not given)	0	0	0	0	0	0	0	0
Cn1c(=O)n(C)c2cc(N3CCCCC3)c(NC(=O)c3ccccc3)cc21	0	0	0	0	0	0	0	0
SMILES	ADAM17 inh	CendR NRP1 mod	FAS TE block	CaV13 FRET inh	Arr AP2 block	ADAM10 inh	Arr-AP2 CP1	GST-FITC bead
COC(=O)c1c(NC(=O)/C=C/C(=O)O)sc(C)c1-c1ccc(C(C)C)cc1	0	0	0	0	57	0	0	0
COC(=O)c1sccc1NC(=O)CSc1ccccc1NS(=O)(=O)c1ccc(F)cc1	0	0	0	0	0	0	-	-
COc1ccc(S(=O)(=O)NC2CCCCC2)cc1-n1cnnn1	0	0	0	0	56	0	0	0
CCOC(=O)CC[C@H]1CC[C@]2(CCCN(Cc3ccccc3)C2)O1	0	-	-	-	-	0	-	-
CC(=O)Nc1ccc(S(=O)(=O)N2c3ccccc3NC(=O)CC2C)c(Cl)c1 (stereo not given)	0	0	0	0	54	0	0	0
COc1ccc(C(=O)Nc2ccc(N3CCN(C)CC3)cc2)cc1OC	0	0	0	0	65	0	0	0
CCCCc1c(-c2ccccc2OC)ncn1Cc1ccc(Cl)cc1Cl	0	-	-	0	-	0	-	-
O=C(Oc1ccccc1F)c1ccc2c(=O)n3c(nc2c1)CCC3	0	0	0	0	57	0	0	0
Cc1ccc(-c2nc(NC(=O)c3ccc(S(=O)(=O)N(CCC#N)CCC#N)cc3)sc2-c2ccccc2)cc1	0	0	0	0	63	0	0	0
COC(=O)[C@H]1C[C@@]2(C)c3ccccc3N(S(=O)(=O)c3ccccc3)[C@H]2N1	0	-	-	-	-	0	-	-
CCc1nc2ccc(C(=O)N3CCCC(C(N)=O)C3)cn2c1N(C)Cc1ccc(OC)cc1 (stereo not given)	0	0	0	0	-	0	-	-
Cc1ccc(CN2CCCCC(NC(=O)c3ccc(Br)cc3)C2=O)cc1 (stereo not given)	0	-	-	-	-	0	-	-
CC1(C)Cc2c(C#N)c(OCC(=O)c3ccc(Cl)cc3)nc(-c3ccco3)c2CO1	0	0	0	0	0	0	-	-
CCOc1ccc(NC(=S)N2CCN(S(=O)(=O)c3ccccc3)CC2)cc1	0	0	0	0	58	0	0	0
Cc1ccc(CN2C(=O)CCC2C(=O)NCCCN2CCOCC2)cc1 (stereo not given)	0	0	0	-	92	0	0	0
O=C(CN(C1CC1)S(=O)(=O)c1ccc(S(=O)(=O)NC2CCCCC2)cc1)Nc1ccccc1	0	0	0	0	0	0	-	-
CCCCOc1cc(NCc2ccccc2)c2ncn(C(C)C)c2c1	0	0	0	0	0	0	-	-
O=C(C(=O)N1CCN(C(=O)C2CCC2)CC1)c1cccc(C(F)(F)F)c1	0	-	-	0	-	0	-	-
Cc1cccc(C(=O)Nc2c3c(nn2C(C)(C)C)CS(=O)(=O)C3)c1	0	0	0	0	61.4	0	0	0
C/C(=N\NC(=O)Nc1ccccc1)c1ccc2ccccc2c1	0	0	0	0	92.7	0	0	0
